≈ marks a conversion by molar mass, not a printed value. Calls of active or inactive are those of the source. The rule behind the calls is not given here.
How the values were obtained:
Staphylococcus aureus [1] = experiment: Antibacterial activity against methicillin-resistant Staphylococcus aureus 2658 RCMB after 18 hrs by broth microdilution assay; type: functional
Method in brief: (§1)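 Broth microdilution: inoculum from 0.5 McFarland suspension diluted to about 5 × 10^5 CFU/mL. Media were cation-adjusted Mueller-Hinton broth for staphylococci, brain heart infusion for E. faecium, and tryptone soya broth for E. faecalis, S. pneumoniae and L. monocytogenes.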

Staphylococcus aureus [2] = experiment: Bactericidal activity against methicillin-resistant Staphylococcus aureus NRS385 incubated fo 18 hrs followed by re-plating on tryptic soy agar plates at 37 degC for 18 hrs by broth microdilution assay; type: functional; settings: NRS385, 18 h
Staphylococcus aureus [3] = experiment: Inhibition of biofilm formation in methicillin-resistant Staphylococcus aureus NRS384 USA300 after 24 hrs by crystal violet staining-based spectrophotometric analysis
Staphylococcus aureus [4] = experiment: Antibacterial activity against vancomycin-resistant Staphylococcus aureus VRS12 after 18 hrs by broth microdilution assay; type: functional; settings: VRS12, 18 h; method in brief: as §1
[5] = test system: Staphylococcus epidermidis; experiment: Antibacterial activity against methicillin-resistant Staphylococcus epidermidis NRS101 after 18 hrs by broth microdilution assay; type: functional; settings: NRS101, 18 h; method in brief: as §1
Staphylococcus aureus [6] = experiment: Antibacterial activity against methicillin-resistant Staphylococcus aureus NRS119 after 18 hrs by broth microdilution assay; type: functional; settings: NRS119, 18 h; method in brief: as §1
Staphylococcus aureus [7] = experiment: Antibacterial activity against methicillin-sensitive Staphylococcus aureus ATCC 6538 after 18 hrs by broth microdilution assay; type: functional; settings: ATCC 6538, 18 h; method in brief: as §1
Staphylococcus aureus [8] = experiment: Bactericidal activity against methicillin-sensitive Staphylococcus aureus NRS107 incubated fo 18 hrs followed by re-plating on tryptic soy agar plates at 37 degC for 18 hrs by broth microdilution assay; type: functional; settings: NRS107, 18 h
Staphylococcus aureus [9] = experiment: Inhibition of biofilm formation in methicillin-resistant Staphylococcus aureus NRS384 USA300 at 1 time MIC after 24 hrs by crystal violet staining-based spectrophotometric analysis relative to control; parameters: scale not given: the % may be the effect or the level left
Staphylococcus aureus [10] = experiment: Antibacterial activity against methicillin-resistant Staphylococcus aureus NRS123 USA400 after 18 hrs by broth microdilution assay; type: functional; settings: NRS123 USA400, 18 h; method in brief: as §1
Staphylococcus aureus [11] = experiment: Antibacterial activity against methicillin-sensitive Staphylococcus aureus NRS107 after 18 hrs by broth microdilution assay; type: functional; settings: NRS107, 18 h; method in brief: as §1
Staphylococcus aureus [12] = experiment: Bactericidal activity against methicillin-resistant Staphylococcus aureus NRS123 USA400 incubated fo 18 hrs followed by re-plating on tryptic soy agar plates at 37 degC for 18 hrs by broth microdilution assay; type: functional; settings: NRS123 USA400, 18 h
Staphylococcus aureus [13] = experiment: Bactericidal activity against vancomycin-resistant Staphylococcus aureus VRS10 incubated fo 18 hrs followed by re-plating on tryptic soy agar plates at 37 degC for 18 hrs by broth microdilution assay; type: functional; settings: VRS10, 18 h
Caco-2 = experiment: Cytotoxicity against human Caco2 cells at 32 ug/ml after 2 hrs by MTS assay; type: cell-based; settings: caco-2, 2 h
Method in brief: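 Caco-2 cells grown in DMEM with 20% FBS, non-essential amino acids and penicillin-streptomycin, 37 °C, 5% CO2; exposed in triplicate to compounds (16, 32, 64 µg/mL) for 2 h; MTS added, 4 h further incubation, OD490 read; viability as percent of DMSO-treated controls; two independent experiments.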

Listeria monocytogenes [14] = experiment: Bactericidal activity against Listeria monocytogenes ATCC 19111 incubated fo 18 hrs followed by re-plating on tryptic soy agar plates at 37 degC for 18 hrs by broth microdilution assay; type: functional; settings: ATCC 19111, 18 h
Enterococcus faecium [15] = experiment: Antibacterial activity against vancomycin-resistant Enterococcus faecium ATCC 700221 after 18 hrs by broth microdilution assay; type: functional; settings: ATCC 700221, 18 h; method in brief: as §1
Enterococcus faecium [16] = experiment: Bactericidal activity against vancomycin-resistant Enterococcus faecium ATCC 700221 incubated fo 18 hrs followed by re-plating on tryptic soy agar plates at 37 degC for 18 hrs by broth microdilution assay; settings: ATCC 700221, 18 h
Staphylococcus aureus [17] = experiment: Bactericidal activity against methicillin-resistant Staphylococcus aureus NRS119 incubated fo 18 hrs followed by re-plating on tryptic soy agar plates at 37 degC for 18 hrs by broth microdilution assay; type: functional; settings: NRS119, 18 h
Staphylococcus aureus [18] = experiment: Antibacterial activity against methicillin-resistant Staphylococcus aureus NRS123 USA400 assessed as reduction in bacterial growth after 2 to 4 hrs by time kill assay; type: functional, organism-based
Method in brief: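 Samples taken at 0, 2, 4, 6, 8, 12 and 24 h were serially diluted in PBS, plated on TSA and incubated ≥18 h for viable CFU/mL. DMSO was the negative control; two independent experiments.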

Staphylococcus aureus [19] = experiment: Antibacterial activity against methicillin-resistant Staphylococcus aureus NRS384 USA300 after 18 hrs by broth microdilution assay; type: functional; settings: NRS384 USA300, 18 h; method in brief: as §1
Staphylococcus aureus [20] = experiment: Antibacterial activity against methicillin-resistant Staphylococcus aureus NRS386 after 18 hrs by broth microdilution assay; type: functional; settings: NRS386, 18 h; method in brief: as §1
Staphylococcus aureus [21] = experiment: Bactericidal activity against methicillin-resistant Staphylococcus aureus NRS384 USA300 incubated fo 18 hrs followed by re-plating on tryptic soy agar plates at 37 degC for 18 hrs by broth microdilution assay; type: functional; settings: NRS384 USA300, 18 h
Staphylococcus aureus [22] = experiment: Bactericidal activity against vancomycin-resistant Staphylococcus aureus VRS12 incubated fo 18 hrs followed by re-plating on tryptic soy agar plates at 37 degC for 18 hrs by broth microdilution assay; type: functional; settings: VRS12, 18 h
Staphylococcus aureus [23] = experiment: Antibacterial activity against methicillin-resistant Staphylococcus aureus NRS385 after 18 hrs by broth microdilution assay; type: functional; settings: NRS385, 18 h; method in brief: as §1
Staphylococcus aureus [24] = experiment: Bactericidal activity against methicillin-resistant Staphylococcus aureus NRS386 incubated fo 18 hrs followed by re-plating on tryptic soy agar plates at 37 degC for 18 hrs by broth microdilution assay; type: functional; settings: NRS386, 18 h
Staphylococcus aureus [25] = experiment: Antibacterial activity against vancomycin-resistant Staphylococcus aureus VRS10 after 18 hrs by broth microdilution assay; type: functional; settings: VRS10, 18 h; method in brief: as §1
Enterococcus faecalis [26] = experiment: Antibacterial activity against vancomycin-resistant Enterococcus faecalis ATCC 51299 after 18 hrs by broth microdilution assay; type: functional; settings: ATCC 51299, 18 h; method in brief: as §1
[27] = test system: Staphylococcus epidermidis; experiment: Bactericidal activity against methicillin-resistant Staphylococcus epidermidis NRS101 incubated fo 18 hrs followed by re-plating on tryptic soy agar plates at 37 degC for 18 hrs by broth microdilution assay; type: functional; settings: NRS101, 18 h
Staphylococcus aureus [28] = experiment: Inhibition of biofilm formation in methicillin-resistant Staphylococcus aureus NRS384 USA300 at 2 times MIC after 24 hrs by crystal violet staining-based spectrophotometric analysis relative to control; parameters: scale not given: the % may be the effect or the level left
Listeria monocytogenes [29] = experiment: Antibacterial activity against Listeria monocytogenes ATCC 19111 after 18 hrs by broth microdilution assay; type: functional; settings: ATCC 19111, 18 h
Staphylococcus aureus [30] = experiment: Bactericidal activity against methicillin-sensitive Staphylococcus aureus ATCC 6538 incubated fo 18 hrs followed by re-plating on tryptic soy agar plates at 37 degC for 18 hrs by broth microdilution assay; type: functional; settings: ATCC 6538, 18 h
Staphylococcus aureus [31] = experiment: Antibacterial activity against methicillin-resistant Staphylococcus aureus NRS123 USA400 assessed as change in MIC after 14 serial passages by broth microdilution assay
[32] = Safety index, ratio of cytotoxicity against human Caco2 cells at 32 ug/ml after 2 hrs by MTS assay to antibacterial activity against methicillin-resistant Staphylococcus aureus; type: toxicity, cell-based; settings: Caco-2 cells
Enterococcus faecalis [33] = experiment: Bactericidal activity against vancomycin-resistant Enterococcus faecalis ATCC 51299 incubated fo 18 hrs followed by re-plating on tryptic soy agar plates at 37 degC for 18 hrs by broth microdilution assay; type: functional; settings: ATCC 51299, 18 h

Cc1nc(-c2ccc(C(C)(C)C)cc2)sc1-c1ccnc(NC2CCCCC2)n1
MIC (Staphylococcus aureus [1]): > 50 µg/mL

Cc1nc(-c2ccc(C(C)(C)C)cc2)sc1-c1ccnc(NC(=N)N(C)C)n1
MBC (Staphylococcus aureus [2]): 8 µg/mL (≈ 20.3 µM) | inhibition (Staphylococcus aureus [3]): Dose-dependent effect | MIC (Staphylococcus aureus [4]): 8 µg/mL (≈ 20.3 µM) | MIC [5]: 8 µg/mL (≈ 20.3 µM) | MIC (Staphylococcus aureus [6]): 8 µg/mL (≈ 20.3 µM) | MIC (Staphylococcus aureus [7]): 8 µg/mL (≈ 20.3 µM) | MBC (Staphylococcus aureus [8]): 8 µg/mL (≈ 20.3 µM) | Activity (Staphylococcus aureus [9]): 35.5% | MIC (Staphylococcus aureus [10]): 8 µg/mL (≈ 20.3 µM) | MIC (Staphylococcus aureus [11]): 8 µg/mL (≈ 20.3 µM) | MBC (Staphylococcus aureus [12]): 8 µg/mL (≈ 20.3 µM) | MBC (Staphylococcus aureus [13]): 8 µg/mL (≈ 20.3 µM) | Activity (Caco-2): Toxic | MBC (Listeria monocytogenes [14]): 8 µg/mL (≈ 20.3 µM) | MIC (Enterococcus faecium [15]): 8 µg/mL (≈ 20.3 µM) | MBC (Enterococcus faecium [16]): 16 µg/mL (≈ 40.6 µM) | MBC (Staphylococcus aureus [17]): 8 µg/mL (≈ 20.3 µM) | Activity (Staphylococcus aureus [18]): Active | MIC (Staphylococcus aureus [1]): 1.17 µg/mL (≈ 2.97 µM) | MIC (Staphylococcus aureus [19]): 8 µg/mL (≈ 20.3 µM) | MIC (Staphylococcus aureus [20]): 8 µg/mL (≈ 20.3 µM) | MBC (Staphylococcus aureus [21]): 8 µg/mL (≈ 20.3 µM) | MBC (Staphylococcus aureus [22]): 8 µg/mL (≈ 20.3 µM) | MIC (Staphylococcus aureus [23]): 8 µg/mL (≈ 20.3 µM) | MBC (Staphylococcus aureus [24]): 8 µg/mL (≈ 20.3 µM) | MIC (Staphylococcus aureus [25]): 8 µg/mL (≈ 20.3 µM) | MIC (Enterococcus faecalis [26]): 8 µg/mL (≈ 20.3 µM) | MBC [27]: 8 µg/mL (≈ 20.3 µM) | Activity (Staphylococcus aureus [28]): 48.2% | MIC (Listeria monocytogenes [29]): 8 µg/mL (≈ 20.3 µM) | MBC (Staphylococcus aureus [30]): 8 µg/mL (≈ 20.3 µM)

Cc1nc(-c2ccc(C(C)(C)C)cc2)sc1-c1ccnc(N)n1
MIC (Staphylococcus aureus [1]): 6.25 µg/mL (≈ 19.3 µM)

Cc1nc(-c2ccc(C(C)(C)C)cc2)sc1-c1ccnc(NN)n1
MIC (Staphylococcus aureus [1]): 1.56 µg/mL (≈ 4.6 µM)

Cc1nc(-c2ccc(C(C)(C)C)cc2)sc1-c1ccnc(N2CCOCC2)n1
MIC (Staphylococcus aureus [1]): 25 µg/mL (≈ 63.4 µM)

Cc1nc(-c2ccc(C(C)(C)C)cc2)sc1-c1ccnc(N(C)C)n1
MIC (Staphylococcus aureus [1]): > 50 µg/mL

CCNc1nccc(-c2sc(-c3ccc(C(C)(C)C)cc3)nc2C)n1
MIC (Staphylococcus aureus [1]): > 50 µg/mL

CNC(=N)Nc1nccc(-c2sc(-c3ccc(C(C)(C)C)cc3)nc2C)n1
MIC (Staphylococcus aureus [1]): 1.56 µg/mL (≈ 4.1 µM)

CO[C@H]1/C=C/O[C@@]2(C)Oc3c(C)c(O)c4c(O)c(c(/C=N/N5CCN(C)CC5)c(O)c4c3C2=O)NC(=O)/C(C)=C\C=C\[C@H](C)[C@H](O)[C@@H](C)[C@@H](O)[C@@H](C)[C@H](OC(C)=O)[C@@H]1C [RIFAMPIN]
Ratio (Staphylococcus aureus [31]): >500000

Cc1nc(-c2ccc(C(C)(C)C)cc2)sc1-c1ccnc(NC(=N)N2CCOCC2)n1
inhibition (Staphylococcus aureus [3]): Dose-dependent effect | MIC [5]: 4 µg/mL (≈ 9.16 µM) | MIC (Staphylococcus aureus [7]): 4 µg/mL (≈ 9.16 µM) | Activity (Staphylococcus aureus [9]): 18.1% | Activity (Caco-2): Non-Toxic | MIC (Enterococcus faecium [15]): 4 µg/mL (≈ 9.16 µM) | MBC (Enterococcus faecium [16]): 8 µg/mL (≈ 18.3 µM) | selectivity ratio at 2 h, 32 ug/ml [32]: 8 to 30 | Activity (Staphylococcus aureus [18]): Active | MIC (Staphylococcus aureus [1]): 1.17 µg/mL (≈ 2.68 µM) | MIC (Staphylococcus aureus [19]): 4 µg/mL (≈ 9.16 µM) | MIC (Staphylococcus aureus [23]): 4 µg/mL (≈ 9.16 µM) | MIC (Enterococcus faecalis [26]): 4 µg/mL (≈ 9.16 µM) | MBC [27]: 4 µg/mL (≈ 9.16 µM) | Activity (Staphylococcus aureus [28]): 28.3%

CN[C@H](CC(C)C)C(=O)N[C@H]1C(=O)N[C@@H](CC(N)=O)C(=O)N[C@H]2C(=O)N[C@H]3C(=O)N[C@H](C(=O)N[C@H](C(=O)O)c4cc(O)cc(O)c4-c4cc3ccc4O)[C@H](O)c3ccc(c(Cl)c3)Oc3cc2cc(c3O[C@@H]2O[C@H](CO)[C@@H](O)[C@H](O)[C@H]2O[C@H]2C[C@](C)(N)[C@H](O)[C@H](C)O2)Oc2ccc(cc2Cl)[C@H]1O [VANCOMYCIN]
Activity (Staphylococcus aureus [9]): 3% | MBC (Enterococcus faecalis [33]): 64 µg/mL (≈ 44.2 µM) | MBC (Staphylococcus aureus [13]): > 64 µg/mL | MIC (Enterococcus faecium [15]): > 64 µg/mL | MBC (Enterococcus faecium [16]): > 64 µg/mL

Source: ChEMBL document CHEMBL4229382, “Phenylthiazoles with tert-Butyl side chain: Metabolically stable with anti-biofilm activity” (Eur J Med Chem, 2018)
